Laboratory results as given in ChEMBL document CHEMBL4354837 (J Med Chem, 2020).
Active and inactive are the calls of the source. The rule behind the calls is not given here. Square brackets hold non-standard residues; d marks the D form. Peptide text beside a SMILES is read from it. Dap = NC[C@H](N)C(=O)O

Columns and labels:
[1] = target: T1, Melanocortin receptor 4 (Homo sapiens, UniProt P32245); assay: Inverse agonist activity at human melanocortin receptor 4 expressed in HEK293 cells assessed as inhibition of basal cAMP accumulation incubated for 2 hrs by cAMP Alpha-screen assay; assay type: functional, cell-based
In short: (§1)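 AlphaScreen cAMP assay in stably transfected HEK293 cells, with 10,000 cells/well in IBMX-containing HBSS/HEPES buffer pH 7.4. Peptide alone, up to 100 μM, 2 h at room temperature in the dark, then 2 h lysis/detection. Inverse agonism taken as percent decrease of cAMP from basal, relative to maximal NDP-MSH signal, at 100 μM. Duplicates, three independent experiments.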

[2] = target: Melanocyte-stimulating hormone receptor (Mus musculus) (UniProt Q01727); assay: Agonist activity at mouse melanocortin receptor 1 expressed in HEK293 cells assessed as stimulation of cAMP accumulation at 100 uM incubated for 2 hrs by cAMP Alpha-screen assay relative to control; assay type: functional, cell-based
[3] = target: T2, Melanocortin receptor 3 (Mus musculus, UniProt P33033); assay: Agonist activity at mouse melanocortin receptor 3 expressed in HEK293 cells assessed as stimulation of cAMP accumulation incubated for 2 hrs by cAMP Alpha-screen assay; assay type: functional, cell-based
[4] = target: T3, Melanocortin receptor 4 (Mus musculus, UniProt P56450); assay: Agonist activity at mouse melanocortin receptor 4 expressed in HEK293 cells assessed as stimulation of cAMP accumulation incubated for 2 hrs by cAMP Alpha-screen assay; assay type: functional, cell-based
[5] = target: T4, Melanocortin receptor 5 (Mus musculus, UniProt P41149); assay: Agonist activity at mouse melanocortin receptor 5 expressed in HEK293 cells assessed as stimulation of cAMP accumulation incubated for 2 hrs by cAMP Alpha-screen assay; assay type: functional, cell-based
[6] = target: Melanocyte-stimulating hormone receptor (Mus musculus) (UniProt Q01727); assay: Ratio of IC50 for MDE6-82-1c to IC50 for test compound for displacement of [125I]-NDP-MSH from mouse melanocortin receptor 1 […] incubated for 1 hr by automatic gamma counting method
[7] = target: Melanocortin receptor 3 (Mus musculus) (UniProt P33033); assay: Ratio of IC50 for MDE6-82-1c to IC50 for test compound for displacement of [125I]-NDP-MSH from mouse melanocortin receptor 3 expressed in HEK293 cell mebranes incubated for 1 hr by automatic gamma counting method
In short: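 Whole stably transfected HEK293 cells (>90% confluent) incubated 1 h at 37°C, 5% CO2, in DMEM with 0.1% BSA. […] Cells washed, lysed with NaOH/Triton X-100, and counted by gamma counter. Specific binding normalized to nonradioactive NDP-MSH. IC50 from duplicates in two experiments (mean ± SD). Fold difference taken against the Dap-containing parent control.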

[8] = target: Melanocortin receptor 4 (Mus musculus) (UniProt P56450); assay: Ratio of IC50 for MDE6-82-1c to IC50 for test compound for displacement of [125I]-NDP-MSH from mouse melanocortin receptor 4 […] incubated for 1 hr by automatic gamma counting method
[9] = target: Melanocortin receptor 5 (Mus musculus) (UniProt P41149); assay: Ratio of IC50 for MDE6-82-1c to IC50 for test compound for displacement of [125I]-NDP-MSH from mouse melanocortin receptor 5 […] incubated for 1 hr by automatic gamma counting method
[10] = target: T1, Melanocortin receptor 4; assay: Ratio of IC50 for MDE6-82-1c to IC50 for test compound for displacement of [125I]-NDP-MSH from human melanocortin receptor 4 […] incubated for 1 hr by automatic gamma counting method; assay type: cell membranes
[11] = target: Melanocortin receptor 3 (Mus musculus) (UniProt P33033); assay: Agonist activity at mouse melanocortin receptor 3 expressed in HEK293 cells assessed as stimulation of cAMP accumulation at 100 uM incubated for 2 hrs by cAMP Alpha-screen assay relative to control; assay type: functional, cell-based
[12] = target: Melanocortin receptor 4 (Mus musculus) (UniProt P56450); assay: Agonist activity at mouse melanocortin receptor 4 expressed in HEK293 cells assessed as stimulation of cAMP accumulation at 100 uM incubated for 2 hrs by cAMP Alpha-screen assay relative to control; assay type: functional, cell-based
[13] = target: Melanocortin receptor 5 (Mus musculus) (UniProt P41149); assay: Inverse agonist activity at mouse melanocortin receptor 5 expressed in HEK293 cells assessed as inhibition of basal cAMP accumulation incubated for 2 hrs by cAMP Alpha-screen assay relative to control; assay type: functional, cell-based; conditions: concentration not given here; in short: as §1
[14] = target: T1, Melanocortin receptor 4; assay: Antagonist activity at human melanocortin receptor 4 expressed in HEK293 cells assessed as inhibition of NDP-MSH-induced cAMP accumulation incubated for 2 hrs by cAMP Alpha-screen assay based Schild analysis; assay type: functional, cell-based; conditions: read-out: pA2 (converted)
[15] = target: T2, Melanocortin receptor 3; assay: Antagonist activity at mouse melanocortin receptor 3 expressed in HEK293 cells assessed as inhibition of NDP-MSH-induced cAMP accumulation incubated for 2 hrs by cAMP Alpha-screen assay based Schild analysis; assay type: functional, cell-based; conditions: read-out: pA2 (converted)
In short: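 NDP-MSH (10−6 to 10−12) plus antagonist at 10,000, 5,000, 1,000 and 500 nM, 2 h dark at room temperature. AlphaScreen cAMP read after lysis/bead step 2 h. Schild pA2; duplicates, at least three independent experiments.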

[16] = target: T3, Melanocortin receptor 4; assay: Antagonist activity at mouse melanocortin receptor 4 expressed in HEK293 cells assessed as inhibition of NDP-MSH-induced cAMP accumulation incubated for 2 hrs by cAMP Alpha-screen assay based Schild analysis; assay type: functional, cell-based; conditions: read-out: pA2 (converted)
[17] = target: T4, Melanocortin receptor 5; assay: Displacement of [125I]-NDP-MSH from mouse melanocortin receptor 5 expressed in HEK293 cell mebranes incubated for 1 hr by automatic gamma counting method; assay type: cell-based
[18] = target: T5, Melanocyte-stimulating hormone receptor (Mus musculus, UniProt Q01727); assay: Agonist activity at mouse melanocortin receptor 1 expressed in HEK293 cells assessed as stimulation of cAMP accumulation incubated for 2 hrs by cAMP Alpha-screen assay; assay type: functional, cell-based
[19] = target: Melanocortin receptor 5 (Mus musculus) (UniProt P41149); assay: Inverse agonist activity at mouse melanocortin receptor 5 expressed in HEK293 cells assessed as inhibition of basal cAMP accumulation at 100 uM incubated for 2 hrs by cAMP Alpha-screen assay relative to control; assay type: functional, cell-based; in short: as §1
[20] = target: T5, Melanocyte-stimulating hormone receptor; assay: Displacement of [125I]-NDP-MSH from mouse melanocortin receptor 1 expressed in HEK293 cell mebranes incubated for 1 hr by automatic gamma counting method; assay type: cell-based
In short: (§2)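 Cells washed, lysed 10 min with 0.1 M NaOH/1% Triton X-100, then gamma-counted. Specific binding defined with unlabelled NDP-MSH and normalized to it. Duplicate wells, two experiments. IC50 by non-linear fit. Fold difference taken relative to the Asn-parent macrocycle control.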

[21] = target: T2, Melanocortin receptor 3; assay: Displacement of [125I]-NDP-MSH from mouse melanocortin receptor 3 expressed in HEK293 cell mebranes incubated for 1 hr by automatic gamma counting method; assay type: cell-based
[22] = target: Melanocortin receptor 4 (Mus musculus) (UniProt P56450); assay: Ratio of IC50 for MDE6-82-3c to IC50 for test compound for displacement of [125I]-NDP-MSH from mouse melanocortin receptor 4 expressed in HEK293 cell mebranes incubated for 1 hr by automatic gamma counting method; in short: as §2
[23] = target: T1, Melanocortin receptor 4; assay: Ratio of IC50 for MDE6-82-3c to IC50 for test compound for displacement of [125I]-NDP-MSH from human melanocortin receptor 4 expressed in HEK293 cell membranes incubated for 1 hr by automatic gamma counting method; in short: as §2
[24] = target: Melanocyte-stimulating hormone receptor (Mus musculus) (UniProt Q01727); assay: Ratio of IC50 for MDE6-82-3c to IC50 for test compound for displacement of [125I]-NDP-MSH from mouse melanocortin receptor 1 expressed in HEK293 cell mebranes incubated for 1 hr by automatic gamma counting method; in short: as §2
[25] = target: Melanocortin receptor 3 (Mus musculus) (UniProt P33033); assay: Ratio of IC50 for MDE6-82-3c to IC50 for test compound for displacement of [125I]-NDP-MSH from mouse melanocortin receptor 3 expressed in HEK293 cell mebranes incubated for 1 hr by automatic gamma counting method; in short: as §2
[26] = target: Melanocortin receptor 5 (Mus musculus) (UniProt P41149); assay: Ratio of IC50 for MDE6-82-3c to IC50 for test compound for displacement of [125I]-NDP-MSH from mouse melanocortin receptor 5 expressed in HEK293 cell mebranes incubated for 1 hr by automatic gamma counting method; in short: as §2

Chain of Melanocortin receptor 3 (Mus musculus) (P33033 whole entry): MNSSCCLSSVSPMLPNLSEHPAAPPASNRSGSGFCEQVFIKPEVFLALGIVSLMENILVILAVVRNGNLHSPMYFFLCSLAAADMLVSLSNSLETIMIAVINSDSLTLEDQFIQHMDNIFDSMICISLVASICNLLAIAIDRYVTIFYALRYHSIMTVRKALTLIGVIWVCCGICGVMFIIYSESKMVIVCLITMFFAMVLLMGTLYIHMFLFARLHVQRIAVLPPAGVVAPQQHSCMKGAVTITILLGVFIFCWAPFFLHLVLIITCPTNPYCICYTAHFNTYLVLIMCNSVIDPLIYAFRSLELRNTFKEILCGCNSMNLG
T2 sequence (P33033 whole entry): as above
T3 sequence (P56450 whole entry): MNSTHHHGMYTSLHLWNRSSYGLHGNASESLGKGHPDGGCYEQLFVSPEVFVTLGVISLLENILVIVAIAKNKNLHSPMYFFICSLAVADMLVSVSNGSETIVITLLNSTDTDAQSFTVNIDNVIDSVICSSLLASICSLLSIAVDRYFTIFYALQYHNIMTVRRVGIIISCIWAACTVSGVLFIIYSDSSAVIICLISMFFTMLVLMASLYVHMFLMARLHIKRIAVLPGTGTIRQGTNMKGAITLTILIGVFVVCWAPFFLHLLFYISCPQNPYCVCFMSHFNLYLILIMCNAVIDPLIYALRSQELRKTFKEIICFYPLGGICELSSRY
Chain of Melanocortin receptor 4 (Mus musculus) (P56450 whole entry): as above
T1 sequence (P32245 whole entry): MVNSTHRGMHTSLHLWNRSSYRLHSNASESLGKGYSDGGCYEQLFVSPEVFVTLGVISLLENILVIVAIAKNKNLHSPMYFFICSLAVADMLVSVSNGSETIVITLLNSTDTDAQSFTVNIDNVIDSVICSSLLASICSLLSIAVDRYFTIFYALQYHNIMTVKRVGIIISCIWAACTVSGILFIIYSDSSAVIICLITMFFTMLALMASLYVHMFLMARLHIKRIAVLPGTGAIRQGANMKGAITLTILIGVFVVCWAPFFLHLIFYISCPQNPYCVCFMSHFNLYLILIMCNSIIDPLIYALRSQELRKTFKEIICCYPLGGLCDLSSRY
T5 sequence (Q01727 whole entry): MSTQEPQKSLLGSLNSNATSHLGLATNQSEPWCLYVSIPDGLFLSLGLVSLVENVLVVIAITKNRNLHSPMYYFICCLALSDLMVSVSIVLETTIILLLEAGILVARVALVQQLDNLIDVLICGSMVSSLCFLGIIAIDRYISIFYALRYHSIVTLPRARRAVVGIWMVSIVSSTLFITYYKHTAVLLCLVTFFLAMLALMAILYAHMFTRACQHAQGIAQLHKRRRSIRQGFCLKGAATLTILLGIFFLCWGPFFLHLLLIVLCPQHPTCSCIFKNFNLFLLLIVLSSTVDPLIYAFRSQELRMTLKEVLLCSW
Chain of Melanocyte-stimulating hormone receptor (Mus musculus) (Q01727 whole entry, looked up): as the sequence (Q01727 whole entry) above
T4 sequence (P41149 whole entry): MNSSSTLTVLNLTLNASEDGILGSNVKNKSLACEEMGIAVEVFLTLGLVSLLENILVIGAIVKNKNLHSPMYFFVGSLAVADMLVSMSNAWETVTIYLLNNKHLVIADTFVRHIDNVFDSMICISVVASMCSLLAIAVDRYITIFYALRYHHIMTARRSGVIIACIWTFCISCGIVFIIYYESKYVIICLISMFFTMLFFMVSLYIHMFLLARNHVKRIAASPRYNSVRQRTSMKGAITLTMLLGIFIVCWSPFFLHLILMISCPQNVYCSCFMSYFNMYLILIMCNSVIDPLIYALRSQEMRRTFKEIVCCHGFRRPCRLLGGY
Chain of Melanocortin receptor 5 (Mus musculus) (P41149 whole entry): as above

| SMILES | Activity [1] | Activity [2] [%] | EC50 [3] [µM] | EC50 [4] [µM] | EC50 [5] [µM] | Ratio IC50 [6] | Ratio IC50 [7] | Ratio IC50 [8] | Ratio IC50 [10] | Activity [12] [%] | IC50 [17] [µM] | Ratio IC50 [22] | Ratio IC50 [23] | other results |
| --- | --- | --- | --- | --- | --- | --- | --- | --- | --- | --- | --- | --- | --- | --- |
| C[C@@H]1NC(=O)[C@H](CN)NC(=O)[C@H](Cc2ccccc2)NC(=O)[C@H](Cc2ccc(O)cc2)NC(=O)[C@H](CCCNC(=N)N)NC(=O)[C@@H]2CCCN2C(=O)[C@H]2CCCN2C(=O)[C@H](Cc2ccccc2)NC1=O (cyclo(RYF[Dap]AF[dP]P)) | Active | 48 | > 100 | > 100 | > 100 | 4 | 9 | 70 | 100 |  |  |  |  | Ratio IC50 [9]: 20 |
| CC(C)[C@@H]1NC(=O)[C@H](CN)NC(=O)[C@H](Cc2ccccc2)NC(=O)[C@H](Cc2ccccc2)NC(=O)[C@H](CCCNC(=N)N)NC(=O)[C@@H]2CCCN2C(=O)[C@H]2CCCN2C(=O)[C@H](Cc2ccccc2)NC1=O | Active | 79 |  |  | > 100 |  |  |  |  | 37 |  |  |  | Activity [11]: 27% |
| C[C@@H]1NC(=O)[C@H](CC(N)=O)NC(=O)[C@H](Cc2ccccc2)NC(=O)[C@H](Cc2ccccc2)NC(=O)[C@H](CCCNC(=N)N)NC(=O)[C@@H]2CCCN2C(=O)[C@H]2CCCN2C(=O)[C@H](Cc2ccccc2)NC1=O |  |  |  |  |  |  |  |  |  |  |  |  |  | inhibition [13]: 10% |
| C[C@@H]1NC(=O)[C@H](CN)NC(=O)[C@H](Cc2ccccc2)NC(=O)[C@H](Cc2ccccc2)NC(=O)[C@H](CS)NC(=O)[C@@H]2CCCN2C(=O)[C@H]2CCCN2C(=O)[C@H](Cc2ccccc2)NC1=O (cyclo(PCFF[Dap]AF[dP])) | inactive |  |  |  | > 100 | 6 | 15 | 5200 | 2100 | 42 | > 100 |  |  | Kb [14]: > 10 µM; Activity [11]: 29%; Kb [15]: > 10 µM; Kb [16]: > 10 µM |
| C[C@@H]1NC(=O)[C@H](CN)NC(=O)[C@H](Cc2ccccc2)NC(=O)[C@H](Cc2ccccc2)NC(=O)[C@H](CCCNC(=N)N)NC(=O)[C@@H]2CCCN2C(=O)[C@H]2CCCN2C(=O)[C@H](Cc2ccccc2)NC1=O | Active |  |  |  |  |  |  |  |  |  |  |  |  | inhibition [13]: 15% |
| C[C@@H]1NC(=O)[C@H](CC(N)=O)NC(=O)[C@H](Cc2ccccc2)NC(=O)[C@H](Cc2ccc(O)cc2)NC(=O)[C@H](CCCNC(=N)N)NC(=O)[C@@H]2CCCN2C(=O)[C@H]2CCCN2C(=O)[C@H](Cc2ccccc2)NC1=O (cyclo(PRYFNAF[dP])) | Active |  | > 100 | > 100 |  |  |  |  |  |  | > 100 | 100 | 2000 | EC50 [18]: > 100 µM; inhibition [19]: 35%; IC50 [20]: > 100 µM; IC50 [21]: > 100 µM |
| C[C@@H]1NC(=O)[C@H](CC(N)=O)NC(=O)[C@H](Cc2ccccc2)NC(=O)[C@H](Cc2ccccc2)NC(=O)[C@H](Cc2c[nH]cn2)NC(=O)[C@@H]2CCCN2C(=O)[C@H]2CCCN2C(=O)[C@H](Cc2ccccc2)NC1=O | Active | 23 | > 100 | > 100 | > 100 |  |  |  |  |  | > 100 | 300 | 300 | Kb [15]: > 10 µM; IC50 [20]: > 100 µM; IC50 [21]: > 100 µM |
| CC(C)[C@@H]1NC(=O)[C@H](CC(N)=O)NC(=O)[C@H](Cc2ccccc2)NC(=O)[C@H](Cc2ccccc2)NC(=O)[C@H](CCCNC(=N)N)NC(=O)[C@@H]2CCCN2C(=O)[C@H]2CCCN2C(=O)[C@H](Cc2ccccc2)NC1=O (cyclo(PRFFNVF[dP])) | Active | 23 | > 100 |  | > 100 |  |  |  |  | 16 |  | 2 | 3 | Ratio IC50 [24]: 2; Ratio IC50 [25]: 3; Ratio IC50 [26]: 2 |
| C[C@@H]1NC(=O)[C@H](CN)NC(=O)[C@H](Cc2ccccc2)NC(=O)[C@H](Cc2ccccc2)NC(=O)[C@H](Cc2c[nH]cn2)NC(=O)[C@@H]2CCCN2C(=O)[C@H]2CCCN2C(=O)[C@H](Cc2ccccc2)NC1=O (cyclo(PHFF[Dap]AF[dP])) | inactive | 56 | > 100 | > 100 | > 100 | 5 | 5 | 500 | 400 |  |  |  |  | Ratio IC50 [9]: 7 |
